The source made the active and inactive calls. No cut-off for these calls is given here.
Experiments:
[1] = system: Pseudomonas aeruginosa; assay: Inhibition of beta lactamase AmpC in Pseudomonas aeruginosa 700 assessed as potentiation of ceftazidime-induced antibacterial activity by measuring ceftazidime MIC at 16 mg/L incubated for 18 hrs by broth dilution method (reference value: >[…] mg/L)
[2] = system: Klebsiella pneumoniae ATCC BAA-1705; assay: Inhibition of beta lactamase KPC-2 in Klebsiella pneumoniae ATCC BAA 1705 assessed as potentiation of ceftazidime-induced antibacterial activity by measuring ceftazidime MIC at 16 mg/L incubated for 18 hrs by broth dilution method
[3] = system: Escherichia coli; assay: Inhibition of beta lactamase CMY-2 in Escherichia coli 77 assessed as potentiation of ceftazidime-induced antibacterial activity by measuring ceftazidime MIC at 16 mg/L incubated for 18 hrs by broth dilution method (reference value: […] mg/L)
[4] = system: Escherichia coli; assay: Inhibition of beta lactamase KPC-3 in Escherichia coli 82 TR assessed as potentiation of meropenem-induced antibacterial activity by measuring meropenem MIC at 16 mg/L incubated for 18 hrs by broth dilution method (reference value: 2 mg/L)
[5] = system: Acinetobacter baumannii; assay: Inhibition of beta lactamase OXA-24 in Acinetobacter baumannii 181 assessed as potentiation of ceftazidime-induced antibacterial activity by measuring ceftazidime MIC at 16 mg/L incubated for 18 hrs by broth dilution method (reference value: >[…] mg/L)
[6] = system: Klebsiella pneumoniae; assay: Inhibition of beta lactamase KPC-3 in Klebsiella pneumoniae 81 assessed as potentiation of ceftazidime-induced antibacterial activity by measuring ceftazidime MIC at 16 mg/L incubated for 18 hrs by broth dilution method (reference value: >[…] mg/L)
[7] = system: Pseudomonas aeruginosa; assay: Inhibition of beta lactamase AmpC in Pseudomonas aeruginosa MUW 700 assessed as potentiation of ceftazidime-induced antibacterial activity by measuring diameter of zone inhibition at 0.3 mg incubated for 18 hrs in presence of 30 ug ceftazidime by CLSI disc diffusion method (Rvb=11 mm)
Outline: (§1)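 AmpC combination disc test on Mueller-Hinton agar, following EUCAST guidance and Yagi et al. Inhibition zones were compared between a CAZ-30 disc and a ceftazidime disc plus agent or PBA, each at 0.3 mg per disc. Plates were incubated at 35 °C for 18 h. A zone difference of at least 5 mm was counted as inhibition.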

[8] = system: Klebsiella pneumoniae ATCC BAA-1705; assay: Inhibition of beta lactamase KPC-2 in Klebsiella pneumoniae ATCC BAA 1705 assessed as potentiation of meropenem-induced antibacterial activity by measuring meropenem MIC at 16 mg/L incubated for 18 hrs by broth dilution method (reference value: […] mg/L)
[9] = system: Pseudomonas aeruginosa; assay: Inhibition of beta lactamase VIM in Pseudomonas aeruginosa 698 assessed as potentiation of ceftazidime-induced antibacterial activity by measuring ceftazidime MIC at 16 mg/L incubated for 18 hrs by broth dilution method (reference value: […] mg/L)
[10] = molecular target: Class A carbapenemase KPC-2 (Escherichia coli) (UniProt A8DS27); assay: Inhibition of beta lactamase KPC-2 in Escherichia coli 76 assessed as potentiation of meropenem-induced antibacterial activity by measuring meropenem MIC at 16 mg/L incubated for 18 hrs by broth dilution method (reference value: >[…] mg/L)
[11] = system: Klebsiella pneumoniae; assay: Inhibition of beta lactamase CMY-2 in Klebsiella pneumoniae 78 assessed as potentiation of ceftazidime-induced antibacterial activity by measuring ceftazidime MIC at 16 mg/L incubated for 18 hrs by broth dilution method (reference value: >[…] mg/L)
[12] = system: Klebsiella pneumoniae 700603; assay: (§2) Inhibition of extended-spectrum beta lactamase in Klebsiella pneumoniae ATCC 700603 assessed as potentiation of cefotaxime-induced antibacterial activity by measuring diameter of zone inhibition at 0.3 mg incubated for 18 hrs in presence of 10 ug cefotaxime by CLSI disc diffusion method (Rvb=19 mm)
Outline: (§3)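 EUCAST ESBL combination disc test on Mueller-Hinton agar. Zones were compared between a ceftazidime or cefotaxime disc alone and the same disc plus agent at 0.3 mg per disc. Clavulanic acid discs at 0.01 mg per disc served as reference. Plates were incubated at 35 °C for 18 h. A difference of at least 5 mm was counted as inhibition.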

[13] = system: Klebsiella pneumoniae ATCC BAA-1705; assay: Inhibition of beta lactamase KPC in Klebsiella pneumoniae ATCC BAA 1705 assessed as potentiation of meropenem-induced antibacterial activity by measuring diameter of zone inhibition at 0.3 mg incubated for 18 hrs in presence of 10 ug meropenem by CLSI disc diffusion method (Rvb=[…] mm)
[14] = system: Klebsiella pneumoniae; assay: Inhibition of beta lactamase KPC-3 in Klebsiella pneumoniae 83 assessed as potentiation of ceftazidime-induced antibacterial activity by measuring ceftazidime MIC at 16 mg/L incubated for 18 hrs by broth dilution method (reference value: >[…] mg/L)
[15] = system: Pseudomonas aeruginosa; assay: Inhibition of beta lactamase OXA-15 in Pseudomonas aeruginosa 852 assessed as potentiation of ceftazidime-induced antibacterial activity by measuring ceftazidime MIC at 16 mg/L incubated for 18 hrs by broth dilution method (reference value: >[…] mg/L)
[16] = system: Klebsiella pneumoniae; assay: Inhibition of beta lactamase KPC-3 in Klebsiella pneumoniae 81 assessed as potentiation of meropenem-induced antibacterial activity by measuring meropenem MIC at 16 mg/L incubated for 18 hrs by broth dilution method (reference value: […] mg/L)
[17] = system: Escherichia coli; assay: Inhibition of beta lactamase CMY-2 in Escherichia coli 77 assessed as potentiation of ceftazidime-induced antibacterial activity by measuring diameter of zone inhibition at 0.3 mg incubated for 18 hrs in presence of 30 ug ceftazidime by CLSI disc diffusion method (Rvb=13 mm); outline: as §1
[18] = system: Klebsiella pneumoniae; assay: Inhibition of beta lactamase SHV-12 in Klebsiella pneumoniae ATCC 700603 assessed as potentiation of ceftazidime-induced antibacterial activity by measuring ceftazidime MIC at 16 mg/L incubated for 18 hrs by broth dilution method (reference value: […] mg/L)
[19] = system: Klebsiella pneumoniae; assay: Inhibition of beta lactamase KPC-2 in Klebsiella pneumoniae 75 assessed as potentiation of ceftazidime-induced antibacterial activity by measuring ceftazidime MIC at 16 mg/L incubated for 18 hrs by broth dilution method (reference value: […] mg/L)
[20] = system: Klebsiella pneumoniae; assay: Inhibition of beta lactamase KPC-2 in Klebsiella pneumoniae 75 assessed as potentiation of meropenem-induced antibacterial activity by measuring meropenem MIC at 16 mg/L incubated for 18 hrs by broth dilution method (reference value: […] mg/L)
[21] = system: Escherichia coli; assay: Inhibition of beta lactamase KPC-3 in Escherichia coli 82 TR assessed as potentiation of ceftazidime-induced antibacterial activity by measuring ceftazidime MIC at 16 mg/L incubated for 18 hrs by broth dilution method (reference value: […] mg/L)
[22] = system: Acinetobacter baumannii; assay: Inhibition of beta lactamase OXA-24 in Acinetobacter baumannii 181 assessed as potentiation of meropenem-induced antibacterial activity by measuring meropenem MIC at 16 mg/L incubated for 18 hrs by broth dilution method (reference value: […] mg/L)
[23] = system: Klebsiella pneumoniae; assay: Inhibition of beta lactamase KPC-3 in Klebsiella pneumoniae 83 assessed as potentiation of meropenem-induced antibacterial activity by measuring meropenem MIC at 16 mg/L incubated for 18 hrs by broth dilution method (reference value: […] mg/L)
[24] = system: Klebsiella pneumoniae 700603; assay: as §2, with “ceftazidime-induced” for “cefotaxime-induced”, “ceftazidime” for “cefotaxime”, “(Rvb=13” for “(Rvb=19”; outline: as §3
[25] = molecular target: Class A carbapenemase KPC-2 (Escherichia coli) (UniProt A8DS27); assay: Inhibition of beta lactamase KPC-2 in Escherichia coli 76 assessed as potentiation of ceftazidime-induced antibacterial activity by measuring ceftazidime MIC at 16 mg/L incubated for 18 hrs by broth dilution method (reference value: >[…] mg/L)
[26] = system: Stenotrophomonas maltophilia; assay: Antibacterial activity against Stenotrophomonas maltophilia ATCC 13637 assessed as diameter of zone inhibition measured after 18 hrs by CLSI disc diffusion method; type: functional
Outline: (§4)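 Disc diffusion on Mueller-Hinton II agar. Compounds dissolved in DMSO. Strains stored at -80 °C and subcultured twice on tryptic soy agar before testing. Inhibition zones read after 35 °C, 18 h.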

[27] = system: Staphylococcus epidermidis; assay: Antibacterial activity against Staphylococcus epidermidis ATCC 12228 assessed as diameter of zone inhibition measured after 18 hrs by CLSI disc diffusion method; type: functional; outline: as §4
[28] = system: Enterobacter cloacae; assay: Antibacterial activity against Enterobacter cloacae DSM 6234 assessed as diameter of zone inhibition measured after 18 hrs by CLSI disc diffusion method; type: functional; outline: as §4
[29] = system: Serratia marcescens; details: ATCC 13880
[30] = system: Candida tropicalis; assay: Antifungal activity against Candida tropicalis IBA 171 assessed as diameter of zone inhibition incubated for 24 hrs by CLSI disc diffusion method; type: functional
Outline: (§5)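 Yeast disc diffusion on Mueller-Hinton agar supplemented with 2% glucose and 0.5 mg/L methylene blue. Compounds in DMSO. Yeasts subcultured on Sabouraud dextrose agar before testing. Zones read after 35 °C, 24 h.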

[31] = system: Bacillus subtilis; assay: Antibacterial activity against Bacillus subtilis ATCC 6633 assessed as diameter of zone inhibition measured after 18 hrs by CLSI disc diffusion method; type: functional; outline: as §4
[32] = system: Staphylococcus aureus; assay: Antibacterial activity against Staphylococcus aureus ATCC 6538P assessed as diameter of zone inhibition measured after 18 hrs by CLSI disc diffusion method; type: functional; outline: as §4
[33] = system: Pseudomonas aeruginosa; assay: Antibacterial activity against Pseudomonas aeruginosa ATCC 27853 assessed as diameter of zone inhibition measured after 18 hrs by CLSI disc diffusion method; type: functional, organism-based; outline: as §4
[34] = system: Klebsiella pneumoniae; details: ATCC 13883
[35] = system: Meyerozyma guilliermondii; assay: Antifungal activity against Candida guilliermondii IBA 155 assessed as diameter of zone inhibition incubated for 24 hrs by CLSI disc diffusion method; type: functional; outline: as §5
[36] = system: Enterococcus faecium; assay: Antibacterial activity against Enterococcus faecium ATCC 6057 assessed as diameter of zone inhibition measured after 18 hrs by CLSI disc diffusion method; type: functional; outline: as §4
[37] = system: Pichia kudriavzevii; assay: Antifungal activity against Candida krusei ATCC 6258 assessed as diameter of zone inhibition incubated for 24 hrs by CLSI disc diffusion method; type: functional; outline: as §5
[38] = Dissociation constant, pKa1 of compound in 0.1 M NaOH by potentiometric analysis; type: physicochemical
[39] = system: Escherichia coli; assay: Antibacterial activity against Escherichia coli ATCC 25922 assessed as diameter of zone inhibition measured after 18 hrs by CLSI disc diffusion method; type: functional; outline: as §4
[40] = system: Saccharomyces cerevisiae; assay: Antifungal activity against Saccharomyces cerevisiae ATCC 9763 diameter of zone inhibition incubated for 24 hrs by CLSI disc diffusion method; type: functional
Outline: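 Disc-diffusion run on Mueller-Hinton II agar with 2% glucose and 0.5 mg/L methylene blue, using compounds in DMSO. Yeast was precultured on Sabouraud dextrose agar (24–48 h, 30 °C). Zones read after 24 h at 35 °C.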

[41] = system: Acinetobacter baumannii; assay: Antibacterial activity against Acinetobacter baumannii ATCC 19606 assessed as diameter of zone inhibition measured after 18 hrs by CLSI disc diffusion method; type: functional; outline: as §4
[42] = system: Proteus mirabilis; assay: Antibacterial activity against Proteus mirabilis ATCC 12453 assessed as diameter of zone inhibition measured after 18 hrs by CLSI disc diffusion method; type: functional; outline: as §4
[43] = system: Burkholderia cepacia; assay: Antibacterial activity against Burkholderia cepacia ATCC 25416 assessed as diameter of zone inhibition measured after 18 hrs by CLSI disc diffusion method; type: functional; outline: as §4
[44] = system: Bordetella bronchiseptica; assay: Antibacterial activity against Bordetella bronchiseptica ATCC 4617 assessed as diameter of zone inhibition measured after 18 hrs by CLSI disc diffusion method; type: functional; outline: as §4
[45] = system: Enterococcus faecalis; assay: Antibacterial activity against Enterococcus faecalis ATCC 29212 assessed as diameter of zone inhibition measured after 18 hrs by CLSI disc diffusion method; type: functional; outline: as §4
[46] = system: Candida parapsilosis; assay: Antifungal activity against Candida parapsilosis ATCC 22019 assessed as diameter of zone inhibition incubated for 24 hrs by CLSI disc diffusion method; type: functional; outline: as §5
[47] = system: Candida albicans; assay: Antifungal activity against Candida albicans ATCC 90028 assessed as diameter of zone inhibition incubated for 24 hrs by CLSI disc diffusion method; type: functional; outline: as §5

## OB(O)c1ccccc1
[1]
  MIC: 8 µg/mL
[2]
  MIC: 32 µg/mL
[3]
  MIC: 8 µg/mL
[4]
  MIC: 0.25 µg/mL
[5]
  MIC: > 64 µg/mL
[6]
  MIC: 16 µg/mL
[7]
  inhibition zone (IZ): 22 mm
[8]
  MIC: 16 µg/mL
[9]
  MIC: 64 µg/mL
[10]
  MIC: 32 µg/mL
[11]
  MIC: 32 µg/mL
[12]
  inhibition zone (IZ): 19 mm
[13]
  inhibition zone (IZ): 22 mm
[14]
  MIC: 16 µg/mL
[15]
  MIC: > 64 µg/mL
[16]
  MIC: 2 µg/mL
[17]
  inhibition zone (IZ): 24 mm
[18]
  MIC: 64 µg/mL
[19]
  MIC: 16 µg/mL
[20]
  MIC: 16 µg/mL
[21]
  MIC: 8 µg/mL
[22]
  MIC: > 64 µg/mL
[23]
  MIC: 8 µg/mL
[24]
  inhibition zone (IZ): 14 mm
[25]
  MIC: > 64 µg/mL

## C[Si]1(C)OB(O)c2cccc(Cl)c21
[26]
  diameter of the inhibition zone (DIZ): 13 mm
[27]
  diameter of the inhibition zone (DIZ): 33 mm
[28]
  diameter of the inhibition zone (DIZ): inactive
[29]
  DIZ: inactive
[30]
  diameter of the inhibition zone (DIZ): 12 mm
[31]
  diameter of the inhibition zone (DIZ): 32 mm
[32]
  diameter of the inhibition zone (DIZ): 34 mm
[33]
  diameter of the inhibition zone (DIZ): inactive
[34]
  DIZ: inactive
[35]
  diameter of the inhibition zone (DIZ): 25 mm
[36]
  diameter of the inhibition zone (DIZ): 20 mm
[37]
  diameter of the inhibition zone (DIZ): 17 mm
[38]
  pKa: 6.5
[39]
  diameter of the inhibition zone (DIZ): inactive
[40]
  diameter of the inhibition zone (DIZ): 30 mm
[41]
  diameter of the inhibition zone (DIZ): inactive
[42]
  diameter of the inhibition zone (DIZ): 19 mm
[43]
  diameter of the inhibition zone (DIZ): inactive
[44]
  diameter of the inhibition zone (DIZ): inactive
[45]
  diameter of the inhibition zone (DIZ): 15 mm
[46]
  diameter of the inhibition zone (DIZ): 12 mm
[47]
  diameter of the inhibition zone (DIZ): 17 mm

Reference: ChEMBL document CHEMBL4346672, “Antimicrobial and KPC/AmpC inhibitory activity of functionalized benzosiloxaboroles” (Eur J Med Chem, 2019)
